Results: PubChem BioAssay
Activity calls are given as the source filed them.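 How the source made its calls, unless noted: active means GFP response above 150% of the DMSO level; inconclusive means fewer than 70 events counted for a yeast strain; inactive means the rest.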

What was measured:
[1] = RPL19A-GFP modulators, yeast TOR pathway, confirmation, cell-based, S. cerevisiae, flow cytometry, cherry picks, mother/daughter gates (AID 2270;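 active means GFP response below 50% of the DMSO control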); conditions: S. cerevisiae RPL19A-GFP strain, 3 h, at 10 µM, stronger effect = lower value, 100 = same GFP as DMSO wells
[2] = LAP4-GFP expression modulators in yeast, confirmation, cell-based, cherry picks, flow cytometry, mother/daughter gates (AID 2271;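 active means GFP response above 150% of the DMSO control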;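 further: ratio of sample to DMSO plate mean so 100% equals DMSO level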); conditions: S. cerevisiae LAP4-GFP strain, 3 h, at 10 µM, stronger effect = higher value, 100 means same as DMSO control
Method in brief: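 System: Alexa 633-stained baker's yeast GFP-fusion strain; quantity: 0.2 OD600 cells; timing: compound exposure 3 h at 30 °C, end-over-end rotation; detection: HT flow cytometry, GFP fluorescence channel; measure: per-gate (all, mother, daughter) GFP response vs DMSO; control set: DMSO-only negative wells, rapamycin 400 ng/mL positive wells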

[3] = modulators of MEP2-GFP levels in yeast, confirmation, S. cerevisiae, flow cytometry GFP, cherry picks (AID 2272;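 active means GFP response above 150% of the DMSO control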;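 further: ratio of well signal to plate DMSO mean so 100% equals DMSO level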); conditions: S. cerevisiae MEP2-GFP strain, 3 h, at 10 µM, stronger effect = higher value
[4] = AGP1-GFP expression modulators, hit retest, confirmation, cell-based, flow cytometry, S. cerevisiae, cherry picks (AID 2273);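 further: median GFP channel fluorescence over the whole cell population gate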; conditions: S. cerevisiae AGP1-GFP strain, 3 h, at 10 µM
[5] = modulators of CIT2-GFP expression in yeast, confirmation, S. cerevisiae, GFP fusion, cherry picks, mother/daughter gates (AID 2274); conditions: S. cerevisiae CIT2-GFP strain, flow cytometry, 3 h, at 10 µM, stronger effect = higher value
[6] = measured here: daughter cell gate
[7] = measured here: mother cell gate
[8] = measured here: daughter cell gate response
[9] = measured here: mother cell gate response

SMILES | GFP response vs DMSO [1] | GFP response vs DMSO [1, 6] | GFP response vs DMSO [1, 7] | GFP response relative to DMSO [2] | GFP response relative to DMSO [2, 8] | GFP response relative to DMSO [2, 9] | GFP response vs DMSO [3] | GFP response, % of DMSO [4] | GFP response, % of DMSO [5] | GFP response, % of DMSO [5, 6] | GFP response, % of DMSO [5, 7]
NS(=O)(=O)c1ccc(S(=O)(=O)c2ccccc2)nc1 | 98.2% (inactive) | 99.1% | 96.9% | 97.9% (inactive) | 97.6% | 97.2% | 102% (inactive) | 95.6% (inactive) | 103% (inactive) | 105% | 102%
O=C1C2C3C=CC(CO)(O3)C2C(=O)N1c1ccccc1-c1ccccc1 (centres undefined) | 113% (inactive) | 117% | 110% | 135% (inactive) | 128% | 132% | 126% (inactive) | 109% (inactive) | 124% (inactive) | 132% | 113%
C/C(=N\NC(=O)c1c(Br)c(C)nn1C)c1cccc(NC(=O)C2CCC2)c1 | 100% (inactive) | 101% | 102% | 101% (inactive) | 97.9% | 101% | 102% (inactive) | 106% (inactive) | 99.3% (inactive) | 98.3% | 99.1%
CC(=O)c1ccccc1NCC(=O)Nc1ccc(C)cc1 | 96.3% (inactive) | 95% | 96% | 99.8% (inactive) | 98.2% | 101% | 103% (inactive) | 100% (inactive) | 93.4% (inactive) | 95.2% | 92.8%
CC1=NNC(=O)/C1=C\c1cn(-c2ccccc2)nc1-c1ccccc1 | 98% (inactive) | 82.8% | 95.5% | 242% (active) | 164% | 236% | 110% (inactive) | 124% (inactive) | 115% (inactive) | 93.7% | 104%
Cc1cc(O)c(C(=O)/C=C/c2ccccc2Br)c(=O)o1 | 90.3% (inactive) | 95.9% | 87.7% | 140% (inactive) | 137% | 144% | 97.8% (inactive) | 102% (inactive) | 95.2% (inactive) | 98.1% | 93.4%
COc1ccc(-c2cc(C(F)(F)F)nc(S(C)(=O)=O)n2)cc1 | 102% (inactive) | 104% | 96.1% | 136% (inactive) | 134% | 133% | 130% (inactive) | 116% (inactive) | 95.2% (inactive) | 98.1% | 86.9%
Cc1ccc(-c2csc(NC(=O)c3cccc([N+](=O)[O-])c3)n2)cc1 | 101% (inactive) | 98.1% | 97.5% | 97% (inactive) | 95.9% | 97.3% | 107% (inactive) | 99.6% (inactive) | 98.8% (inactive) | 97.4% | 93.2%
O=C(O)C1Sc2[nH]c(=O)sc2C2c3cc(Br)ccc3OC(=O)C12 (centres undefined) | 96.3% (inactive) | 97.6% | 96.8% | 171% (active) | 150% | 200% | 195% (active) | 102% (inactive) | 111% (inactive) | 108% | 113%
S=c1[nH]nc(-c2ccco2)n1/N=C/C(Cl)=C/c1ccccc1 | 98.4% (inactive) | 98.5% | 98.3% | 129% (inactive) | 121% | 131% | 112% (inactive) | 95.6% (inactive) | 97.8% (inactive) | 100% | 94.5%
O=C(/C=C/c1ccc(F)cc1)c1ccccc1Br | 98% (inactive) | 98.1% | 98.3% | 112% (inactive) | 112% | 116% | 103% (inactive) | 98.1% (inactive) | 93.4% (inactive) | 93.7% | 89.8%
Cc1cccn2c(=O)c(/C=C(\C#N)C(=O)NCc3ccco3)c(N3CCC(C(N)=O)CC3)nc12 | 89.5% (inactive) | 90.9% | 91.4% | 99.8% (inactive) | 99.7% | 100% | 103% (inactive) | 101% (inactive) | 92.2% (inactive) | 95.2% | 92.8%
Cc1ccc(C2=NN(S(C)(=O)=O)C(c3ccc4c(c3)OCO4)C2)cc1 (centres undefined) | 101% (inactive) | 99.6% | 102% | 116% (inactive) | 115% | 115% | 141% (inactive) | 103% (inactive) | 129% (inactive) | 130% | 119%
CC(C)(C)n1nc(-c2ccc(Cl)cc2)c2c(N)ncnc21 | 44.2% (active) | 39.7% | 45.6% | 191% (active) | 172% | 195% | 118% (inactive) | 106% (inactive) | 44.4% (inactive) | 46.1% | 42.4%
CC(C)(C)C(=O)NCC12C=CC(O1)C1C(=O)N(c3ccccc3)C(=O)C12 (centres undefined) | 94% (inactive) | 96.1% | 92.9% | 108% (inactive) | 108% | 111% | 110% (inactive) | 104% (inactive) | 106% (inactive) | 105% | 105%
COc1ccc(-c2noc(CCCC(=O)NCCc3ccccc3)n2)cc1OC | 99.3% (inactive) | 97.3% | 97.3% | 100% (inactive) | 101% | 101% | 103% (inactive) | 100% (inactive) | 101% (inactive) | 101% | 100%
O=C(Nc1ccccc1)c1c(F)cccc1F | 103% (inactive) | 103% | 103% | 97% (inactive) | 97.5% | 96.2% | 105% (inactive) | 102% (inactive) | 106% (inactive) | 103% | 107%

SMILES | GFP response vs DMSO [1] | GFP response vs DMSO [1, 6] | GFP response vs DMSO [1, 7] | GFP response relative to DMSO [2] | GFP response relative to DMSO [2, 8] | GFP response relative to DMSO [2, 9] | GFP response vs DMSO [3] | GFP response, % of DMSO [4] | GFP response, % of DMSO [5] | GFP response, % of DMSO [5, 6] | GFP response, % of DMSO [5, 7]
O=[N+]([O-])c1ccc(SCCc2ccncc2)cc1 | 94.8% (inactive) | 97.4% | 95.4% | 99.2% (inactive) | 99.2% | 98.3% | 96.2% (inactive) | 98.7% (inactive) | 99.7% (inactive) | 101% | 101%
COC(=O)c1ccc(/C=N/OCC(=O)NCCc2ccc(OC)c(OC)c2)cc1 | 99% (inactive) | 99% | 98.7% | 97.4% (inactive) | 102% | 97.2% | 102% (inactive) | 102% (inactive) | 107% (inactive) | 106% | 107%
CCN(CC)S(=O)(=O)c1ccc(O)c(C(=O)OCC(=O)NC2CCCC2)c1 | 99.2% (inactive) | 97.9% | 99.5% | 98.2% (inactive) | 97.5% | 97.3% | 96.8% (inactive) | 102% (inactive) | 105% (inactive) | 103% | 103%
Cc1cc(O)c(C(=O)/C=C/c2ccc(C(C)C)cc2)c(=O)o1 | 95.4% (inactive) | 93.9% | 96.6% | 104% (inactive) | 104% | 106% | 96.2% (inactive) | 100% (inactive) | 98.3% (inactive) | 99.1% | 97.3%
O=C(O)CCc1ccc(-c2ccccc2)o1 | 94.4% (inactive) | 92.6% | 96.4% | 139% (inactive) | 138% | 138% | 96.2% (inactive) | 93.1% (inactive) | 94% (inactive) | 95.4% | 92.6%
COCc1nnc(NC(=O)c2ccc(S(=O)(=O)N(C)c3ccccc3)cc2)o1 | 96.8% (inactive) | 96.6% | 97.1% | 101% (inactive) | 99.2% | 98.3% | 100% (inactive) | 92.5% (inactive) | 96.9% (inactive) | 97.2% | 97.3%
COc1ccccc1N1C(=O)CC(Sc2nccc(C)n2)C1=O (centres undefined) | 101% (inactive) | 98.6% | 102% | 95.7% (inactive) | 95.9% | 95.2% | 99% (inactive) | 99.6% (inactive) | 98.8% (inactive) | 93.8% | 99.3%
Cc1cc(N=Nc2ccccc2C(=O)O)c(C)c(C)c1O | 99.8% (inactive) | 99.4% | 99.3% | 108% (inactive) | 109% | 108% | 114% (inactive) | 98.4% (inactive) | 126% (inactive) | 129% | 125%
Brc1cc(Br)c2nc(-c3cccs3)ccc2c1 | 97.4% (inactive) | 99.1% | 96.7% | 99.5% (inactive) | 99.1% | 98.4% | 101% (inactive) | 98.2% (inactive) | 100% (inactive) | 97.4% | 99.3%
COCCN1C2=C(COC(C)(C)C2)C(=S)NC1c1ccccc1 (centres undefined) | 98% (inactive) | 98.9% | 99% | 94.1% (inactive) | 96% | 94% | 107% (inactive) | 99.1% (inactive) | 107% (inactive) | 108% | 108%
COc1ccc(N2CCN(C(=O)CCc3nnc4ccc(N5CCCC5)nn34)CC2)cc1 | 101% (inactive) | 99.2% | 101% | 96.2% (inactive) | 98.7% | 97.2% | 100% (inactive) | 97.8% (inactive) | 104% (inactive) | 101% | 104%
Oc1ccc(Cl)cc1-c1cc(-c2ccco2)[nH]n1 | 103% (inactive) | 100% | 104% | 95% (inactive) | 94.1% | 96.2% | 109% (inactive) | 88.2% (inactive) | 102% (inactive) | 99.7% | 101%
CC(NC(=O)C1CCC(CNS(=O)(=O)c2ccccc2)CC1)c1ccccc1 (centres undefined) | 101% (inactive) | 102% | 101% | 100% (inactive) | 102% | 99.5% | 104% (inactive) | 107% (inactive) | 99.3% (inactive) | 100% | 96.8%
c1ccc2oc(SCc3nc4ccccc4s3)nc2c1 | 99% (inactive) | 98.9% | 98.9% | 106% (inactive) | 104% | 106% | 98.3% (inactive) | 95% (inactive) | 99.7% (inactive) | 99.1% | 99.7%
Cc1ccccc1C(=O)Nc1cccc(C#N)c1 | 95.6% (inactive) | 96.7% | 94.2% | 97.7% (inactive) | 99% | 97.4% | 108% (inactive) | 99.8% (inactive) | 97.2% (inactive) | 99.3% | 97.1%
COC(=O)Cn1cc(/C=C/c2cc[n+](C)cc2)c2ccccc21 | 99.3% (inactive) | 99.3% | 98.2% | 97.7% (inactive) | 99% | 98.4% | 112% (inactive) | 104% (inactive) | 104% (inactive) | 105% | 104%
CCCCNC(=O)c1c(O)c2cccc3c2n(c1=O)CCC3 | 98.8% (inactive) | 98.4% | 99.8% | 97.4% (inactive) | 95.6% | 100% | 100% (inactive) | 100% (inactive) | 97.8% (inactive) | 96.5% | 97.7%
